Data published in article PMC3873001 (Bioorganic & medicinal chemistry, 2013).

Columns and labels:
[1] = system: T. b. rhodesiense bloodstream form trypomastigotes (STIB 900); assay: In vitro growth inhibition of T. b. rhodesiense bloodstream form trypomastigotes; type: cell-based, Trypanosoma b. rhodesiense; conditions: for IC50: Trypanosoma brucei, RHODESIENSE|STIB900, read-out: T.b.rhod. IC-50; for reduction of anti-HAT activity compared to 3-nitrotriazole counterpart: 2-nitroimidazole analog vs 3-nitrotriazole counterpart (13 vs 9; 14 vs 11); for activity designation against T.b. rhodesiense: TDR criteria on IC50; for SI (T.b.rhod.): SI = IC50 in L6 cells / IC50 in T.b. rhodesiense
[2] = system: T. cruzi amastigotes (Tulahuen C4) in infected L6 myoblasts; assay: In vitro growth inhibition of T. cruzi amastigotes in infected L6 myoblasts; type: cell-based; conditions: for IC50: Trypanosoma cruzi, TULAHUEN, L6, read-out: T. cruzi IC-50; for reduction of antichagasic activity compared to 3-nitrotriazole counterpart: 2-nitroimidazole analog vs 3-nitrotriazole counterpart (13 vs 9; 14 vs 11); for reduction of antichagasic activity compared to 5: compared to compound 5
[3] = system: L. donovani axenic amastigotes (MHOM-ET-67/L82); assay: In vitro growth inhibition of axenically cultured L. donovani amastigotes; type: cell-based, Leishmania donovani; conditions: for IC50: Leishmania donovani, read-out: L.don. axen. IC-50; for SI (L.don. axen.): SI = IC50 in L6 cells / IC50 in L. donovani
[4] = Cytotoxicity assessment using L6 cells; type: cell-based; conditions: rat, L6 cells (rat skeletal myoblasts)
How it was run: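 Rat skeletal myoblasts (L6) were tested for growth inhibition as the host-cell toxicity counterpart to the parasite assays. IC50 was calculated by linear regression from sigmoidal dose-inhibition curves. Values are means of two independent assays, varying by less than ±50%.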

Cl.Cl.O=[N+]([O-])c1ncn(CCCN2CCN(Cc3ccc(C(F)(F)F)cc3)CC2)n1 [Compound 1]
IC50 [1]: 1.38 µM | IC50 [2]: 0.34 µM | IC50 [3]: 58.1 µM | SI (L.don. axen.) [3]: >3 | IC50 [4]: > 191 µM

COc1ccc(N2CCN(CCCn3ccnc3[N+](=O)[O-])CC2)cc1.Cl.Cl [Compound 13, 1-(4-methoxyphenyl)-4-[3-(2-nitro-1H-imidazol-1-yl)propyl]piperazine dihydro-chloride]
reduction of anti-HAT activity compared to 3-nitrotriazole counterpart [1]: ~2 fold | reduction of antichagasic activity compared to 3-nitrotriazole counterpart [2]: about 62 fold

Cl.Cl.Cl.Cl.O=[N+]([O-])c1ncn(CCCN2CCN(c3ccc(Cl)c(Cl)c3)CC2)n1 [Compound 7, 1-(3,4-dichlorophenyl)-4-[3-(3-nitro-1H-1,2,4-triazol-1-yl)propyl]piperazine dihydrochloride]
activity designation against T.b. rhodesiense [1]: active

O=[N+]([O-])c1ncn(CCCN2CCN(c3ccncc3)CC2)n1 [Compound 6, 1-[3-(3-nitro-1H-1,2,4-triazol-1-yl)propyl]-4-(pyridin-4-yl)piperazine]
reduction of antichagasic activity compared to 5 [2]: more than 10 fold

COc1ccc(N2CCN(CCCn3cnc([N+](=O)[O-])n3)CC2)cc1 [Compound 9, 1-(4-methoxyphenyl)-4-[3-(3-nitro-1H-1,2,4-triazol-1-yl)propyl]piperazine dihydro-chloride]
IC50 [4]: 125 µM

Cl.Cl.O=[N+]([O-])c1ncn(CCCN2CCN(c3ccc(C(F)(F)F)cc3)CC2)n1 [Compound 3]
SI (T.b.rhod.) [1]: 10 | IC50 [1]: 5.33 µM | IC50 [2]: 0.04 µM | IC50 [3]: 25.9 µM | SI (L.don. axen.) [3]: 2

Cl.Cl.O=[N+]([O-])c1ncn(CCCCN2CCN(Cc3ccc(C(F)(F)F)cc3)CC2)n1 [Compound 2]
SI (T.b.rhod.) [1]: 99 | IC50 [1]: 1.2 µM | IC50 [2]: 0.412 µM | IC50 [3]: 44.5 µM | SI (L.don. axen.) [3]: 3

O=[N+]([O-])c1nccn1CCCCNc1nc2ccc(Cl)cc2s1 [Compound 20, 6-chloro-N-[4-(2-nitro-1H-imidazol-1-yl)butyl]-1,3-benzothiazol-2-amine]
IC50 [3]: 7.3 µM

Cl.Cl.Cl.Cl.O=[N+]([O-])c1nccn1CCCN1CCN(Cc2ccc(Cl)c(Cl)c2)CC1 [Compound 14, 1-[(3,4-dichlorophenyl)methyl]-4-[3-(2-nitro-1H-imidazol-1-yl)propyl]piperazine dihydrochloride]
reduction of anti-HAT activity compared to 3-nitrotriazole counterpart [1]: ~14 fold | reduction of antichagasic activity compared to 3-nitrotriazole counterpart [2]: about 33 fold

O=[N+]([O-])c1ncn(CCCCNc2nc3ccc(Cl)cc3s2)n1 [Compound 17, 6-chloro-N-[4-(3-nitro-1H-1,2,4-triazol-1-yl)butyl]-1,3-benzothiazol-2-amine]
activity designation against T.b. rhodesiense [1]: active

Cl.Cl.O=[N+]([O-])c1ncn(CCCN2CCN(c3ncccn3)CC2)n1 [Compound 4, 2-{4-[3-(3-nitro-1H-1,2,4-triazol-1-yl)propyl]piperazin-1-yl}pyrimidine dihydrochloride]
reduction of antichagasic activity compared to 5 [2]: 2 fold

O=[N+]([O-])c1ncn(CCCNc2nc3ccc(Cl)cc3s2)n1 [Compound 15, 6-chloro-N-[3-(3-nitro-1H-1,2,4-triazol-1-yl)propyl]-1,3-benzothiazol-2-amine]
activity designation against T.b. rhodesiense [1]: active | activity designation against L. donovani ([3]; TDR criteria on IC50): moderately active (IC50 = 1.0-6.0 μM)
